Drawing on ChEMBL document CHEMBL1124801, “Novel 3-hydroxy-2(1H)-pyridinones. Synthesis, iron(III)-chelating properties, and biological activity” (J Med Chem, 1990), this text covers Distribution coefficient and pKa for twelve compounds.

Common to all, as to assay type: physicochemical
Data set [1] is described as follows: Distribution coefficient was measured at an aqueous phase buffered at pH 7.4 and octanol. The settings on record: octanol/water. In a few lines:
(§1)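 Spectrophotometric partition: ligands at about 0.1 mM in 20 mM Tris-HCl pH 7.4 shaken overnight with octan-1-ol at 25 °C. Octanol volume chosen to lower aqueous absorbance by 30–70%; three preparations used. Aqueous spectra read at 250–350 nm for free ligands and 350–600 for iron(III) complexes, the complexes formed with over 10-fold ligand excess over iron(III).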

Data set [2] can be described thus: Distribution coefficient and iron(III) complex was measured at an aqueous phase buffered at pH 7.4 and octanol. The conditions noted are these: octanol/water. In short, it runs like this:
as §1

Data set [3] in a line: pKa values was measured by spectrophotometric method.
Data set [4] is described as follows: pKa values were measured by spectrophotometric method.

Molecules are shown by their SMILES. A value given as a limit tells only on which side of the number the result lay.

Turning to `CC(=O)N(O)CCCCCNC(=O)CCC(=O)N(O)CCCCCNC(=O)CCC(=O)N(O)CCCCCN` [DEFEROXAMINE], the Distribution coefficient in data set [1] was 0.07; in data set [2], 0.03.

With `CCCCn1cccc(O)c1=O`, the Distribution coefficient is given as 16 in data set [1] and above 1000 in data set [2].

Turning to `O=C(Cn1cccc(O)c1=O)NCCN(CCNC(=O)Cn1cccc(O)c1=O)CCNC(=O)Cn1cccc(O)c1=O`, the Distribution coefficient in data set [1] is 0.025; in data set [2] it was 0.008. Also, the pKa (usually the pH at which an ionisable group is half protonated) in data set [3] came out at 8.7.

Consider `CCn1cccc(O)c1=O`, for which the Distribution coefficient in data set [1] came to 1.57; in data set [2], 1.67. In addition, in data set [4], the pKa worked out at 8.99.

As to `CNC(=O)Cn1cccc(O)c1=O`, the Distribution coefficient in data set [1] stood at 0.07; in data set [2], 0.001.

With `CC(C)NC(=O)Cn1cccc(O)c1=O`, the Distribution coefficient in data set [1] came out at 0.46; in data set [2], 0.11.

For `CCCNC(=O)Cn1cccc(O)c1=O`, the Distribution coefficient in data set [1] came out at 0.57; in data set [2], 0.35. In data set [3], this compound gave a pKa of 8.75.

In the case of `Cn1cccc(O)c1=O`, the Distribution coefficient in data set [1] was 0.6; in data set [2], 0.12.

For `CC(C)n1cccc(O)c1=O`, the values for the Distribution coefficient in data set [1] and in data set [2] were 6.17 and 234, respectively.

`CCNC(=O)Cn1cccc(O)c1=O`: the figures for the Distribution coefficient in data set [1] and in data set [2] were 0.18 and 0.035, respectively.

As for `CCCn1cccc(O)c1=O`, the Distribution coefficient in data set [1] came out at 4.92; in data set [2] it was 24.6.

On to `CCCCNC(=O)Cn1cccc(O)c1=O`, for which the values for the Distribution coefficient in data set [1] and in data set [2] were 2.12 and 3.74, respectively.
